Source: PubChem BioAssay (several laboratories)
Sampled rows, rich in hits. Any-hit rate of the full collection: about 2.9%.
ADAM17 inh: inhibits human ADAM17 | 370,000 tested, 0.83% active | inhibition, % at 6.95 µM | P78536 | AID 720648 | recombinant ADAM17, EDANS/DABCYL FRET peptide cleavage;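 active = inhibition above the mean of compounds lying between control limits plus 3 SD, set per campaign, cut at about 8.5% in these data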
FAS TE block: blocks the thioesterase domain of human fatty acid synthase; inhibition, % at 15 µM; AID 602261; 360,000 tested, 0.67% active; P49327; recombinant FAS-TE, OMFH fluorogenic substrate, fluorescence endpoint;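 active = compounds whose normalised, plate-corrected inhibition of enzyme fluorescence in the single-dose primary screen is 50% or more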
CaV13 ICDI inh: Primary screen for inhibitors of IQ motif and Ca2+-dependent inactivation inhibitor domain binding in CACNA1D, Förster resonance energy transfer in living cells, …; HEK cells, CFP/YFP FRET ICDI-IQ, plate reader, 10 min; percent FRET-ratio fall versus neutral wells; 340,000 tested, 0.098% active; inhibition, % at 12.3 µM;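 active = mean replicate inhibition of at least 30% and at least 1% of replicates passing that level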
NRP1-CendR mod: alters CendR peptide binding to human NRP-1; O14786; FAM-RPARPAR peptide binding to NRP-1, fluorescence polarization; inhibition, % at 25 µM; 360,000 tested, 0.85% active; AID 602438;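 active = inhibition or corrected inhibition above about 18%, plus a signal ratio from 0.5 to 1.5, limit read from the data, passing the limit was not always enough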
Arrestin-AP2 inh: human beta-arrestin and AP2 interaction inhibition | FITC-arrestin peptide / GST-AP2 beads, flow cytometry; AP2 beta2 appendage carries R879A mutation | inhibition, % at 10 µM | 340,000 tested, 0.31% active;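 active = inhibition above a set limit, near 3 SD of compounds lacking own fluorescence, cut at about 54% in these data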
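System: GST-AP2 R879A glutathione beads | Also added: FITC-arrestin peptide, 50 nM | Times: 12 min plus 1 h, RT | Signal: Bead flow cytometry, FITC channel | Buffer or medium: PBS with 0.05% Tween 20 and 0.1% BSA | Read-out basis: Percent drop in bead-associated FITC signal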
ADAM10 inh: inhibits human ADAM10. O14672. recombinant ADAM10, EDANS/DABCYL FRET peptide cleavage, 3 h. inhibition, % at 7 µM. 370,000 tested, 0.62% active. AID 720582;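 active = inhibition above a per-campaign cutoff equal to the mean of compounds falling between control-based bounds plus 3 SD, cut at about 20% in these data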
FAS-TE conf: confirmation of human fatty acid synthase thioesterase inhibitors; shares compounds with FAS TE block; recombinant FAS-TE, OMFH fluorogenic substrate, fluorescence; inhibition, % at 15 µM; 2,300 tested, 45% active; AID 624325;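 active = compounds inhibiting the enzyme by at least 50% at 15 µM in any one of the replicates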
Numbers stand for hits; 0 = inactive; - = no result given.

SMILES	ADAM17 inh	FAS TE block	CaV13 ICDI inh	NRP1-CendR mod	Arrestin-AP2 inh	ADAM10 inh	FAS-TE conf
COCCCNC(=O)C[C@H]1C[C@H](C(=O)N2CCOCC2)[C@@]2(CCC3CCCC3)c3[nH]c4ccc(Cl)cc4c3CCN2C1=O	0	86.4	0	0	0	0	0
CCCn1c(SCC(=O)Nc2ccccc2-c2ccccc2)nnc1-c1ccoc1C	0	60	0	0	0	0	74
CCCCCn1c(=NC(C)=O)c(C#N)cc2c(=O)n3ccccc3nc21	0	61	0	0	0	0	0
O=C(CSc1nc2ccccc2c(=O)n1Cc1ccccc1)Nc1ccc(Br)cc1C(=O)O	0	0	0	0	0	0	-
C[C@@H]1ON(C)[C@H]2C[C@H]3c4[nH]c5c(-c6ccccc6F)cccc5c4CCN3C(=O)[C@@H]12	0	-	0	-	-	0	-
COc1ccc(Cc2nc3c4c(ncn3n2)Oc2ccc3ccccc3c2C4c2ccc(OC)c(OC)c2)cc1 (centres undefined)	0	59	0	0	0	0	0
Cc1ccc(N2C(=O)[C@@H]3[C@H](C2=O)[C@H]2C=CC=NN2[C@@H]3C(=O)Nc2ccc(Cl)cc2)cc1	0	0	0	0	0	0	-
O=C(NC1CCCCCCC1)c1cc([N+](=O)[O-])ccc1Cl	0	66	0	0	0	0	65
Cc1ccccc1C(=O)NC1CCCCN(Cc2cccc(Cl)c2)C1=O (centres undefined)	0	-	-	-	-	0	-
COc1ccc(NC(=O)/C(=C\c2ccc(OS(=O)(=O)c3ccc(C)cc3)cc2)NC(=O)c2ccccc2)cc1	0	54	-	0	0	0	0
CCNc1ccc(S(=O)(=O)N(C)C)cc1NCC(=O)Nc1ccc(F)c(Cl)c1	0	58	0	0	0	0	39
CC(C)(C)OC(=O)C[C@H]1C/C=C\C[C@@H](CC(=O)N[C@H](CO)Cc2ccccc2)C(=O)NCCOC1=O	0	0	0	0	0	0	-
CCCCNC(=O)C1(C)CCCCN1C(=O)c1ccc2ccccc2n1 (centres undefined)	0	0	0	0	-	0	-
CC(=O)C1=CCC(c2cccc(Cl)c2)N(S(=O)(=O)c2ccc(C)cc2)C1 (centres undefined)	0	0	0	0	-	0	-
COC(=O)C1=C(C)N(Cc2ccccc2C(F)(F)F)C(=NCc2ccc3c(c2)OCO3)NC1c1ccc(Cl)cc1 (centres undefined)	0	-	0	-	-	0	-
O=C(Nc1nc(-c2cccs2)cs1)c1ccc(Cl)cc1	0	0	0	0	0	0	-
N/C(=N\c1nc2c(c(=O)[nH]1)CCCC2)Nc1ccccc1Sc1ccccc1	0	51	0	0	0	0	0
COc1ccc(-c2cc(C)no2)cc1S(=O)(=O)N1CCN(c2ccc([N+](=O)[O-])cc2)CC1	0	50	0	0	0	0	0
CCOC(=O)C1=C(C)Nc2sc(C(=O)c3ccc(C)cc3)c(N)c2C1c1ccc(C(=O)OC)cc1 (centres undefined)	0	67.0	0	0	0	0	0
CC(=O)c1cc(C#N)c(SCCC(C)C)nc1C	-	56	0	0	0	-	0
Cn1nnnc1Sc1ncnc2scc(-c3cc4ccccc4o3)c12	0	0	0	0	0	0	-
CCOC(=O)C1=C(C)Nc2sc(C(=O)c3ccc(F)cc3)c(N)c2C1c1ccc(C(=O)OC)cc1 (centres undefined)	0	0	0	0	0	0	-
C=CCN1C(=O)[C@@H](CC(=O)N2CCN(C(=O)C3CC3)CC2)[C@]2(C(=O)OCC)CCCCC/C=C/12	0	-	-	-	-	0	-
COc1ccc(Cn2c(C)nc3ccc([N+](=O)[O-])cc3c2=O)cc1	0	70	0	0	0	0	48
Cc1cc(C)c([N+](=O)[O-])cc1NCC(=O)N1CCN(c2ccccc2)CC1	0	78	0	0	0	0	66
SMILES	ADAM17 inh	FAS TE block	CaV13 ICDI inh	NRP1-CendR mod	Arrestin-AP2 inh	ADAM10 inh	FAS-TE conf
COc1ccccc1/C=C(\NC(=O)c1ccc(OC)c(OC)c1)C(=O)Nc1cc([N+](=O)[O-])ccc1C	0	60	0	0	0	0	71
COC(=O)[C@]12C[C@H](CC(=O)NCc3ccccc3)C(=O)N(Cc3ccc(Cl)cc3Cl)C1=C[C@H](C1CCCC1)O[C@@H]2C	0	-	-	-	-	0	-
O=C(CSc1nc2ccccc2c(=O)n1-c1ccc(F)cc1)Nc1cc(S(=O)(=O)N2CCOCC2)ccc1Cl	0	78	0	0	0	0	0
O=C(O)c1ccccc1Nc1cc(Cl)c2nonc2c1[N+](=O)[O-]	0	0	0	0	0	0	-
O=C(Nc1cccc(S(=O)(=O)N2CCCCC2)c1)c1ccc2c(=O)n3c(nc2c1)CCCCC3	0	60	0	0	0	0	0
Cc1nc2ccc([N+](=O)[O-])cc2c(=O)n1Cc1ccc(Cl)cc1	0	83	0	0	0	0	85
O=C(C[C@H]1C[C@H](C(=O)N2CCOCC2)[C@@]2(CCC3CCCC3)c3[nH]c4ccc(Cl)cc4c3CCN2C1=O)NCCc1ccccn1	0	82.8	0	0	0	0	92.5
CS(=O)(=O)N(CC(=O)N/N=C/c1cc([N+](=O)[O-])ccc1Cl)c1ccccc1	0	0	-	0	0	0	-
Cc1ccc(CN2CCCCC(NC(=O)Nc3cccc(F)c3)C2=O)cc1 (centres undefined)	0	-	-	-	-	0	-
O=C(CSc1nnc2ccccn12)Nc1ccc2c(c1)OCO2	0	0	0	0	0	0	-
CC(C)Oc1ccc(C2CC(=O)N(Nc3ccc([N+](=O)[O-])cc3[N+](=O)[O-])C2=O)cc1 (centres undefined)	0	90.3	0	0	0	0	92.0
N=c1c2c(-c3ccccc3)c(-c3ccccc3)n(Cc3ccccc3)c2ncn1C1CCOCC1	0	-	-	-	-	0	-
Cc1c(NC(=O)c2cccc(S(=O)(=O)N(C)c3ccccc3)c2)c(=O)n(-c2ccccc2)n1C	0	0	0	0	0	0	-
Cc1cc(Cl)ccc1OC(C)C(=O)Nc1ccc([N+](=O)[O-])cn1 (centres undefined)	0	52	0	26	0	0	0
CCOc1ccc(C2CC(=O)N(Nc3ccc([N+](=O)[O-])cc3[N+](=O)[O-])C2=O)cc1 (centres undefined)	0	85.9	0	0	0	0	69.4
C=CCN1C(=O)[C@H](CC(=O)NCCCC)[C@@]2(C(=O)OCC)CCCC=C12	0	-	-	-	-	0	-
O=C(O)COc1ccccc1C=NNc1ccc([N+](=O)[O-])cc1S(=O)(=O)Nc1ccc(Cl)cc1	0	50	0	0	0	0	62
CCCCCCCOC(=O)c1nc(Cl)c(Cl)c(N)c1Cl	0	54	0	0	0	0	0
O=S(=O)(/N=C(/Nc1cccc2ccccc12)c1ccccc1)c1ccccc1	0	0	0	0	0	0	-
CCN(CC)S(=O)(=O)c1ccc(C(=O)NNc2nc(-c3ccccc3)c3cc(Br)ccc3n2)cc1	0	68	0	0	0	0	0
